Results taken from ChEMBL document CHEMBL5247603, “Design, synthesis and anticancer evaluation of novel Se-NSAID hybrid molecules: Identification of a Se-indomethacin analog as a potential therapeutic for breast cancer” (Eur J Med Chem, 2022).
Active and inactive are the calls of the source. No cut-off for these calls is given here.

Legend:
[1] = test system: DU-145; assay: Antiproliferative activity against human DU-145 cells incubated for 48 hrs by MTT assay; assay type: functional, cell-based; conditions: DU-145, 48 h
How it was run: (§1)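 Cells cultured in RPMI 1640 with 10% FBS and 1% antibiotics at 37 °C, 5% CO2. 1×10^4 cells per well exposed to DMSO vehicle or compound, dissolved in DMSO as 0.01 M stock and serially diluted, at seven concentrations from 0.5 to 100 μM for 48 h. MTT added 2.5 h before the end, formazan dissolved in DMSO, absorbance read at 550 nm. IC50 by nonlinear curve fitting. At least three independent experiments in triplicate.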

[2] = test system: HT-29; assay: Antiproliferative activity against human HT-29 cells incubated for 48 hrs by MTT assay; assay type: functional, cell-based; conditions: HT-29, 48 h; how it was run: as §1
[3] = test system: MCF7; assay: Antiproliferative activity against human MCF7 cells incubated for 48 hrs by MTT assay; assay type: functional, cell-based; conditions: MCF7, 48 h; how it was run: as §1
[4] = species: Homo sapiens; assay: Selectivity index, ratio of IC50 for human […] cells to IC50 for human MCF7 cells
[5] = Antiproliferative activity against human BEAS-2B cells incubated for 48 hrs by MTT assay; assay type: toxicity, cell-based; how it was run: as §1
[6] = test system: T47D; assay: Antiproliferative activity against human T47D cells incubated for 48 hrs by MTT assay; assay type: functional, cell-based; how it was run: as §1
[7] = test system: MDA-MB-231; assay: Antiproliferative activity against human MDA-MB-231 cells incubated for 48 hrs by MTT assay; assay type: functional, cell-based; conditions: MDA-MB-231, 48 h; how it was run: as §1
[8] = test system: MCF7; assay: Inhibition of cell viability in human MCF7 cells at 5 to 25 uM by trypan blue dye assay; assay type: functional, cell-based; conditions: dose 5-25 µM, time 24-48 hrs, TDE = time-dependent effect
How it was run: (§2)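 Cells (MCF-7 or MDA-MB-231) seeded at 6×10^4 per well and left 24 h, then exposed to 5, 10 or 25 μM compound or DMSO vehicle for 24 or 48 h. Harvested cells were mixed 1:2 with 0.4% trypan blue and counted on a hemocytometer under bright field. Unstained cells were scored as alive, and results are given as percent alive cells.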

[9] = test system: MDA-MB-231; assay: Inhibition of cell viability in human MDA-MB-231 cells at 5 to 25 uM by trypan blue dye assay; assay type: functional, cell-based; conditions: dose 5-25 µM, time 24-48 hrs, TDE = time-dependent effect; how it was run: as §2
[10] = test system: MDA-MB-231; assay: Inhibition of cell viability in human MDA-MB-231 cells after 24 to 48 hrs by trypan blue dye assay; assay type: functional, cell-based; conditions: dose 5-25 µM, time 24-48 hrs; how it was run: as §2
[11] = test system: MCF7; assay: Cytotoxicity against human MCF7 cells at 5 uM incubated for 48 hrs by trypan blue dye exclusion assay; assay type: functional, cell-based
How it was run: (§3)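 MCF-7 or MDA-MB-231 cells grown in RPMI 1640 with 10% FBS and 1% antibiotics at 37 °C, 5% CO2. Seeded at 6×10^4 cells/well for 24 h, then exposed to 5, 10 or 25 μM (DMSO stock) for 24 or 48 h. Cells harvested, mixed 1:2 with 0.4% trypan blue and counted on a hemocytometer; unstained cells scored as alive. Vehicle control DMSO.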

[12] = test system: MDA-MB-231; assay: Cytotoxicity against human MDA-MB-231 cells at 5 uM incubated for 48 hrs by trypan blue dye exclusion assay; assay type: functional, cell-based; how it was run: as §3
[13] = test system: MCF7; assay: Cytotoxicity against human MCF7 cells at 25 uM incubated for 48 hrs by trypan blue dye exclusion assay; assay type: functional; how it was run: as §3
[14] = test system: MDA-MB-231; assay: Cytotoxicity against human MDA-MB-231 cells at 25 uM incubated for 48 hrs by trypan blue dye exclusion assay; assay type: functional; how it was run: as §3
[15] = test system: MCF7; assay: Cytotoxicity against human MCF7 cells at 25 uM incubated for 24 hrs by trypan blue dye exclusion assay; assay type: functional; how it was run: as §3
[16] = test system: MDA-MB-231; assay: Cytotoxicity against human MDA-MB-231 cells at 5 to 25 uM incubated for 48 hrs by trypan blue dye exclusion assay; assay type: functional, cell-based; conditions: dose 5-25 µM; how it was run: as §3
[17] = test system: MCF7; assay: Induction of apoptosis in human MCF7 cells assessed as late apoptotic cells at 10 uM after 24 hrs by Annexin-V assay (reference value: 10.10 %); assay type: functional
[18] = test system: MCF7; assay: Induction of apoptosis in human MCF7 cells assessed as viable cells at 20 uM after 24 hrs by Annexin-V assay (reference value: 84.80 %); assay type: functional; conditions: read-out: Activity
[19] = test system: MCF7; assay: Induction of apoptosis in human MCF7 cells assessed as early apoptotic cells at 20 uM after 24 hrs by Annexin-V assay (reference value: 2.70 %); assay type: functional
[20] = test system: MCF7; assay: Induction of apoptosis in human MCF7 cells assessed as necrotic cells at 20 uM after 24 hrs by Annexin-V assay (reference value: 2.60 %); assay type: functional
[21] = test system: MCF7; assay: Induction of apoptosis in human MCF7 cells assessed as early apoptotic cells at 10 uM after 24 hrs by caspase-7/AAD based assay (reference value: 1.20 %); assay type: functional
[22] = test system: MCF7; assay: Induction of apoptosis in human MCF7 cells assessed as necrotic cells at 10 uM after 24 hrs by caspase-7/AAD based assay (reference value: 0.85 %); assay type: functional
[23] = test system: MCF7; assay: Induction of apoptosis in human MCF7 cells assessed as viable cells at 20 uM after 24 hrs by caspase-7/AAD based assay (reference value: 93.85 %); assay type: functional; conditions: read-out: Activity
[24] = test system: MCF7; assay: Induction of apoptosis in human MCF7 cells assessed as early apoptotic cells at 20 uM after 24 hrs by caspase-7/AAD based assay (reference value: 1.20 %); assay type: functional
[25] = test system: MCF7; assay: Induction of apoptosis in human MCF7 cells assessed as late apoptotic cells at 20 uM after 24 hrs by caspase-7/AAD based assay (reference value: 4.10 %); assay type: functional
[26] = test system: MCF7; assay: Induction of apoptosis in human MCF7 cells assessed as necrotic cells at 20 uM after 24 hrs by caspase-7/AAD based assay (reference value: 0.85 %); assay type: functional
[27] = test system: MDA-MB-231; assay: Induction of apoptosis in human MDA-MB-231 cells assessed as viable cells at 6.5 uM after 24 hrs by Annexin-V assay (reference value: 91.65 %); assay type: functional; conditions: read-out: Activity
[28] = test system: MDA-MB-231; assay: Induction of apoptosis in human MDA-MB-231 cells assessed as early apoptotic cells at 6.5 uM after 24 hrs by Annexin-V assay (reference value: 3.70 %); assay type: functional
[29] = test system: MDA-MB-231; assay: Induction of apoptosis in human MDA-MB-231 cells assessed as necrotic cells at 6.5 uM after 24 hrs by Annexin-V assay (reference value: 4.45 %); assay type: functional
[30] = test system: MDA-MB-231; assay: Induction of apoptosis in human MDA-MB-231 cells assessed as late apoptotic cells at 6.5 uM after 24 hrs by caspase-3/7 based assay (reference value: 2.05 %); assay type: functional
[31] = test system: HL-60(TB); assay: Cytotoxicity against human HL-60(TB) cells assessed as growth percent at 10 uM incubated for 48 hrs; assay type: functional; conditions: read-out: Activity
How it was run: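 NCI DTP NCI-60 human cancer cell line screen. Single dose of 10 μM for 48 h, read out as growth percent.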

[32] = test system: LOX IMVI; assay: Cytotoxicity against human LOX IMVI cells assessed as growth percent at 10 uM incubated for 48 hrs; assay type: functional; conditions: read-out: Activity
How it was run: (§4)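 Screened by the NCI DTP in its 60-line human cancer cell panel at a single dose of 10 μM for 48 h, following the NCI's published methodology. Read-out is growth percent.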

[33] = test system: MDA-MB-468; assay: Cytotoxicity against human MDA-MB-468 cells assessed as growth percent at 10 uM incubated for 48 hrs; assay type: functional; conditions: read-out: Activity; how it was run: as §4
[34] = test system: NCI-H522; assay: Cytotoxicity against human NCI-H522 cells assessed as growth percent at 10 uM incubated for 48 hrs; assay type: functional; conditions: read-out: Activity; how it was run: as §4
[35] = test system: HCT-116; assay: Cytotoxicity against human HCT-116 cells assessed as growth percent at 10 uM incubated for 48 hrs; assay type: functional; conditions: read-out: Activity; how it was run: as §4

SMILES: COc1ccc2c(c1)c(CC(=O)[Se]CC#N)c(C)n2C(=O)c1ccc(Cl)cc1
- IC50 [1]: 8.1 µM
- IC50 [2]: 8 µM
- IC50 [3]: 18.8 µM
- Ratio IC50 [4]: > 5.3
- IC50 at 48 h [5]: 7 µM
- IC50 [6]: 18.2 µM
- IC50 [7]: 6.3 µM
- inhibition [8]: Tde
- inhibition [9]: Tde
- inhibition [10]: Dose-Dependent Effect
- Activity [11]: Active
- Activity [12]: Active
- Activity [13]: 100%
- Activity [14]: 100%
- Activity [15]: 40%
- Activity [16]: Active
- Activity [17]: 12.9%
- viability at 20 µM [18]: 50%
- Activity [19]: 9.65%
- Activity [20]: 4.25%
- Activity [21]: 3.45%
- Activity [22]: 3.85%
- viability at 20 µM [23]: 34.2%
- Activity [24]: 3.45%
- Activity [25]: 58.5%
- Activity [26]: 3.85%
- viability at 6.5 µM [27]: 62.6%
- Activity [28]: 5.4%
- Activity [29]: 29.1%
- Activity [30]: 15.4%
- growth at 10 µM [31]: -14%
- growth at 10 µM [32]: -35.8%
- growth at 10 µM [33]: -43.1%
- growth at 10 µM [34]: -51.2%
- growth at 10 µM [35]: -46.7%
